# Reference: ChEMBL document CHEMBL4043192, “The discovery of IDX21437: Design, synthesis and antiviral evaluation of 2'-α-chloro-2'-β-C-methyl branched uridine pronucleotides as potent liver-targeted HCV polymerase inhibitors” (Bioorg Med Chem Lett, 2017)
# Experiments:
# [1] = test system: Hepatitis C virus; assay: Antiviral activity against HCV genotype 1b Con1 expressing NS3 protease infected in human Huh-7 cells assessed as reduction in viral RNA replication after 72 hrs by luciferase reporter gene assay; format: functional, cell-based, Hepacivirus hominis; conditions: genotype 1b Con1, Huh-7, 72 h
# [2] = Selectivity index, ratio of CC50 for human Huh-7 cells to EC50 for HCV genotype 1b Con1 expressing NS3 protease
# Summary of the method: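 Selectivity index = CC50/EC50. EC50 from a luciferase-read Con1 subgenomic replicon assay in Huh-7 (GS4.1) cells.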
# [3] = test system: Liver; assay: Dose normalized AUC (0 to 24 hrs) in mouse liver assessed as 2'-C-MeUTP level at 10 mg/kg, po administered as single dose; format: ADME, organism-based; conditions: in vivo
# Summary of the method: (§1)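 Mice given a single oral 10 mg/kg dose. Triphosphate measured in liver and parent nucleoside in plasma. AUC expressed as dose-normalized AUC (AUC per mg/kg).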
# [4] = test system: Plasma; assay: Dose normalized AUC (0 to 24 hrs) in mouse plasma assessed as 2'-C-MeU level at 10 mg/kg, po administered as single dose; format: ADME, organism-based; conditions: in vivo; summary of the method: as §1
SMILES,EC50 [1] [nM],Ratio CC50/EC50 [2],AUC/dose [3] [pmol·h/g],AUC/dose [4] [pmol·h/mL]
C[C@H](N[P@](=O)(OC[C@H]1O[C@@H](n2ccc(=O)[nH]c2=O)[C@](C)(Cl)[C@@H]1O)Oc1ccccc1)C(=O)OCc1ccccc1,71,>1408,850,2500
C[C@@H](N[P@](=O)(OC[C@H]1O[C@@H](n2ccc(=O)[nH]c2=O)[C@](C)(Cl)[C@@H]1O)Oc1ccccc1)C(=O)OCc1ccccc1,819,>122,6900,1700
CC(C)C[C@H](N[P@@](=O)(OC[C@H]1O[C@@H](n2ccc(=O)[nH]c2=O)[C@](C)(Cl)[C@@H]1O)Oc1ccccc1)C(=O)OC(C)C,12600,>8,–,–
CCOC(=O)[C@H](CC(C)C)N[P@@](=O)(OC[C@H]1O[C@@H](n2ccc(=O)[nH]c2=O)[C@](C)(Cl)[C@@H]1O)Oc1ccccc1,2490,>40,220,940
CCOC(=O)[C@@H](CC(C)C)N[P@@](=O)(OC[C@H]1O[C@@H](n2ccc(=O)[nH]c2=O)[C@](C)(Cl)[C@@H]1O)Oc1ccccc1,37400,>3,–,–
CC(C)(CO)C(=O)SCCO[P@](=O)(NCc1ccccc1)OC[C@H]1O[C@@H](n2ccc(=O)[nH]c2=O)[C@](C)(Cl)[C@@H]1O,3610,>28,96,590
CC(C)OC(=O)[C@@H](C)N[P@]1(=O)OC[C@H]2O[C@@H](n3ccc(=O)[nH]c3=O)[C@](C)(Cl)[C@@H]2O1,42300,>2,7500,910
CCOC(=O)[C@H](C)N[P@@](=O)(OC[C@H]1O[C@@H](n2ccc(=O)[nH]c2=O)[C@](C)(Cl)[C@@H]1O)Oc1ccccc1,845,>118,840,1100
C[C@@H](N[P@@](=O)(OC[C@H]1O[C@@H](n2ccc(=O)[nH]c2=O)[C@](C)(Cl)[C@@H]1O)Oc1ccccc1)C(=O)OCc1ccccc1,4280,>23,5600,1400
CC(C)OC(=O)[C@@H](N[P@@](=O)(OC[C@H]1O[C@@H](n2ccc(=O)[nH]c2=O)[C@](C)(Cl)[C@@H]1O)Oc1ccccc1)C(C)C,> 100000,>1,–,–
CCOC(=O)[C@@H](C)N[P@](=O)(OC[C@H]1O[C@@H](n2ccc(=O)[nH]c2=O)[C@](C)(Cl)[C@@H]1O)Oc1ccccc1,2550,>39,–,–
CC(C)OC(=O)[C@@H](N[P@](=O)(OC[C@H]1O[C@@H](n2ccc(=O)[nH]c2=O)[C@](C)(Cl)[C@@H]1O)Oc1ccccc1)C(C)C,> 100000,>1,–,–
CCCCOC(=O)[C@@H](C)N[P@](=O)(OC[C@H]1O[C@@H](n2ccc(=O)[nH]c2=O)[C@](C)(Cl)[C@@H]1O)Oc1ccccc1,528,>189,7200,1700
CC(C)(CO)C(=O)SCCOP(=O)(NCc1ccccc1)OC[C@H]1O[C@@H](n2cnc3c(=O)[nH]c(N)nc32)[C@](C)(O)[C@@H]1O (some centres not stated),203,>370,275,45
CCCCOC(=O)[C@@H](C)N[P@@](=O)(OC[C@H]1O[C@@H](n2ccc(=O)[nH]c2=O)[C@](C)(Cl)[C@@H]1O)Oc1ccccc1,2180,>46,8400,1700
CCOC(=O)[C@H](CC(C)C)N[P@](=O)(OC[C@H]1O[C@@H](n2ccc(=O)[nH]c2=O)[C@](C)(Cl)[C@@H]1O)Oc1ccccc1,291,>344,270,2100
CC(C)OC(=O)[C@H](C)NP(=O)(N[C@@H](C)C(=O)OC(C)C)OC[C@H]1O[C@@H](n2ccc(=O)[nH]c2=O)[C@](C)(Cl)[C@@H]1O,12000,>8,–,–

SMILES,EC50 [1] [nM],Ratio CC50/EC50 [2],AUC/dose [3] [pmol·h/g],AUC/dose [4] [pmol·h/mL]
CC(C)OC(=O)[C@@H](C)N[P@@]1(=O)OC[C@H]2O[C@@H](n3ccc(=O)[nH]c3=O)[C@](C)(Cl)[C@@H]2O1,31800,>3,2400,770
CCOC(=O)NCC(C)(C)C(=O)SCCO[P@](=O)(NCc1ccccc1)OC[C@H]1O[C@@H](n2ccc(=O)[nH]c2=O)[C@](C)(Cl)[C@@H]1O,1270,>79,–,–
CCOC(=O)[C@@H](CC(C)C)N[P@](=O)(OC[C@H]1O[C@@H](n2ccc(=O)[nH]c2=O)[C@](C)(Cl)[C@@H]1O)Oc1ccccc1,> 100000,>1,–,–
CC(C)OC(=O)[C@H](C)N[P@@](=O)(OC[C@H]1O[C@@H](n2ccc(=O)[nH]c2=O)[C@](C)(F)[C@@H]1O)Oc1ccccc1,2080,>48,310,320
CCOC(=O)[C@H](C)N[P@](=O)(OC[C@H]1O[C@@H](n2ccc(=O)[nH]c2=O)[C@](C)(Cl)[C@@H]1O)Oc1ccccc1,257,>389,400,1100
CC(C)(CO)C(=O)SCCO[P@@](=O)(NCc1ccccc1)OC[C@H]1O[C@@H](n2ccc(=O)[nH]c2=O)[C@](C)(Cl)[C@@H]1O,3990,>25,150,930
CC(C)OC(=O)[C@H](C)N[P@]1(=O)OC[C@H]2O[C@@H](n3ccc(=O)[nH]c3=O)[C@](C)(Cl)[C@@H]2O1,508,>197,21,570
CC(C)C[C@H](N[P@](=O)(OC[C@H]1O[C@@H](n2ccc(=O)[nH]c2=O)[C@](C)(Cl)[C@@H]1O)Oc1ccccc1)C(=O)OC(C)C,1110,>90,–,–
CC(C)OC(=O)[C@H](C)N[P@@](=O)(OC[C@H]1O[C@@H](n2ccc(=O)[nH]c2=O)[C@](C)(Cl)[C@@H]1O)Oc1ccccc1,953,>105,840,970
C[C@H](N[P@@](=O)(OC[C@H]1O[C@@H](n2ccc(=O)[nH]c2=O)[C@](C)(Cl)[C@@H]1O)Oc1ccccc1)C(=O)OCc1ccccc1,185,>541,1200,1900
"CCOC(=O)NCC(C)(C)C(=O)SCCOP1(=O)OC[C@H]2O[C@@H](n3ccc(=O)[nH]c3=O)[C@](C)(Cl)[C@@H]2O1 (single isomer, unassigned; 27a)",351,>285,–,–
CC(C)(CO)C(=O)SCCO[P@@]1(=O)OC[C@H]2O[C@@H](n3ccc(=O)[nH]c3=O)[C@](C)(Cl)[C@@H]2O1,417,>240,3600,710
CC(C)OC(=O)[C@H](C)N[P@](=O)(OC[C@H]1O[C@@H](n2ccc(=O)[nH]c2=O)[C@](C)(Cl)[C@@H]1O)Oc1ccccc1,158,>633,560,1300
CCOC(=O)NCC(C)(C)C(=O)SCCO[P@@](=O)(NCc1ccccc1)OC[C@H]1O[C@@H](n2ccc(=O)[nH]c2=O)[C@](C)(Cl)[C@@H]1O,1160,>86,–,–
"CCOC(=O)NCC(C)(C)C(=O)SCCOP1(=O)OC[C@H]2O[C@@H](n3ccc(=O)[nH]c3=O)[C@](C)(Cl)[C@@H]2O1 (single isomer, unassigned; 27b)",73,>1370,3300,–
CCOC(=O)[C@@H](C)N[P@@](=O)(OC[C@H]1O[C@@H](n2ccc(=O)[nH]c2=O)[C@](C)(Cl)[C@@H]1O)Oc1ccccc1,8140,>12,–,–
